We go through 4 compounds from ChEMBL document CHEMBL1145383, “Synthesis of stable and potent delta/mu opioid peptides: analogues of H-Tyr-c[D-Cys-Gly-Phe-D-Cys]-OH by ring-closing metathesis” (J Med Chem, 2007).

Experiment [1] addresses Kappa-type opioid receptor (Cavia porcellus, UniProt P41144). Briefly: Displacement of [3H]U-69593 from kappa opioid receptor in guinea pig brain membrane. It counts as cell membranes.
The target in experiment [2] is Mu-type opioid receptor (Cavia porcellus, UniProt P97266). Briefly: Agonist activity at mu opioid receptor in isolated guinea pig ileum assessed as inhibition of electrically-evoked myenteric muscle contraction. It counts as functional, tissue-based. The procedure, abridged:
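Longitudinal muscle-myenteric plexus from male Hartley guinea pigs (150–400 g), in oxygenated (95% O2/5% CO2) Krebs bicarbonate at 37 °C. Tension 1 g, transmural stimulation at 0.1 Hz with 0.4 ms pulses at supramaximal voltage. Agonist left 3 min, then washout and 8 min re-equilibration. IC50 by nonlinear least-squares Hill fit of mean data from at least four tissues.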

The target of experiment [3] is T1, Delta-type opioid receptor (Homo sapiens, UniProt P41143). Briefly: Agonist activity at human delta opioid receptor by [35S]GTP-gamma-S binding assay. It counts as functional. The procedure, abridged:
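Cells expressing hDOR were incubated with increasing test concentrations plus 0.1 nM [35S]GTPγS, in duplicate, for 90 min at 30 °C. Reaction stopped by vacuum filtration through GF/B filters pretreated with assay buffer. Filters washed four times with ice-cold 15 mM Tris/120 mM NaCl, pH 7.4, and bound label counted by liquid scintillation after overnight extraction.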

Experiment [4] addresses T2, Mu-type opioid receptor (Homo sapiens, UniProt P35372). Briefly: Agonist activity at human mu opioid receptor by [35S]GTP-gamma-S binding assay relative to control. It counts as functional.
The target in experiment [5] is Delta-type opioid receptor (Mus musculus, UniProt P32300). Briefly: Agonist activity at delta opioid receptor in mouse vas deferens assessed as inhibition of electrically-evoked muscle contraction. It counts as functional, tissue-based. The procedure, abridged: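 Mouse vas deferens from male ICR mice (25–30 g), bathed in oxygenated (95% O2/5% CO2) magnesium-free Krebs bicarbonate at 37 °C. Tension 0.5 g, stimulated transmurally at 0.1 Hz with 2.0 ms pulses at supramaximal voltage. Agonist contact 3 min, then rinse and 8 min recovery. IC50 from Hill fit of mean data, n ≥ 4 tissues.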

Experiment [6] concerns the target T1, Delta-type opioid receptor. Briefly: Agonist activity at human delta opioid receptor by [35S]GTP-gamma-S binding assay relative to control. It counts as functional.
The target of experiment [7] is T2, Mu-type opioid receptor. Briefly: Agonist activity at human mu opioid receptor by [35S]GTP-gamma-S binding assay. It counts as functional.

Molecules are shown by their SMILES.

T1 sequence (P41143 whole entry): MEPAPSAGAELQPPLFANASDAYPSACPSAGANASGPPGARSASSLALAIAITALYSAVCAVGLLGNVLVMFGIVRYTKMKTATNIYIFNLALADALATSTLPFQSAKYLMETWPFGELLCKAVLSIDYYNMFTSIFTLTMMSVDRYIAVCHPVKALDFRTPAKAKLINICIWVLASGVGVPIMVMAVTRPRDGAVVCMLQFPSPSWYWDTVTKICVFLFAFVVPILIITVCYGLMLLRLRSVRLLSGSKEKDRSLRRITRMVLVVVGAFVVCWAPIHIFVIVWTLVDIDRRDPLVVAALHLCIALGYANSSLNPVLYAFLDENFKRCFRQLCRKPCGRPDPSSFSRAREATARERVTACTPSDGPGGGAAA
Chain of Delta-type opioid receptor (Mus musculus, UniProt P32300) (P32300 whole entry): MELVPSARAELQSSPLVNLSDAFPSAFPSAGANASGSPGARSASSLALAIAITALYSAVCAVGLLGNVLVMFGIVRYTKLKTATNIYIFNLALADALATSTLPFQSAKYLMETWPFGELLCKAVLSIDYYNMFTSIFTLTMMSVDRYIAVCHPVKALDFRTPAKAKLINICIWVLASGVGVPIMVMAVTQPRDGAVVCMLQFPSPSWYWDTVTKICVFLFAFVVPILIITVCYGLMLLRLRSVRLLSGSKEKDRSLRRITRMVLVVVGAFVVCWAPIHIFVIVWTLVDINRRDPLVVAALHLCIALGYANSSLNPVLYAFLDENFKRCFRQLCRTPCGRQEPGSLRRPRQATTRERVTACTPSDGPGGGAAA
Chain of Kappa-type opioid receptor (P41144 whole entry): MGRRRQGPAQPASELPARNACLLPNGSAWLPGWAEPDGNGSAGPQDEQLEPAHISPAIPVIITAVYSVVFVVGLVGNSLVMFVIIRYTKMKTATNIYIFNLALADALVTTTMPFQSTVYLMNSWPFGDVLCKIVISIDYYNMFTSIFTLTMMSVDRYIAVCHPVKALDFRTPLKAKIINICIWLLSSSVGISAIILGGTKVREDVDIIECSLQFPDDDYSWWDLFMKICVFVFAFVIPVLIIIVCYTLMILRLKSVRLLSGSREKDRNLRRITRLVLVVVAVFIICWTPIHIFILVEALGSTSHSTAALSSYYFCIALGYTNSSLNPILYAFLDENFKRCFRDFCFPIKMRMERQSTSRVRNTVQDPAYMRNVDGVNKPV
T2 sequence (P35372 whole entry): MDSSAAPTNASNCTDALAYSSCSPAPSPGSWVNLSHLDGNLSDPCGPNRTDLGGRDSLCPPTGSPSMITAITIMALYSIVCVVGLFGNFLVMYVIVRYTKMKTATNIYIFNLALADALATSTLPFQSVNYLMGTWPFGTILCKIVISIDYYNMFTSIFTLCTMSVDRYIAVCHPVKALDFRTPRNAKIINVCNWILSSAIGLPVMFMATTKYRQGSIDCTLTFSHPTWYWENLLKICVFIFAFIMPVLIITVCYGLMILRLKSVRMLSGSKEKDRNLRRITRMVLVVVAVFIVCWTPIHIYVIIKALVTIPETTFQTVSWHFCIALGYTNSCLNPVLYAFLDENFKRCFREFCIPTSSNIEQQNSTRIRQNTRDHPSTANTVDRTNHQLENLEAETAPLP
Chain of Mu-type opioid receptor (Cavia porcellus, UniProt P97266) (P97266 whole entry): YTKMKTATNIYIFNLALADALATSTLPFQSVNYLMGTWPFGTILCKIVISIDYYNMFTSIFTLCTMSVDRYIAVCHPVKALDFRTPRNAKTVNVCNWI

`N[C@@H](Cc1ccc(O)cc1)C(=O)N[C@@H]1C/C=C/C[C@H](C(=O)O)NC(=O)[C@H](Cc2ccccc2)NC(=O)CNC1=O` returned an inhibitory constant (Ki) in experiment [1] of 74.8 nM. The IC50 on Mu-type opioid receptor [2] is 5.2 nM; in experiment [5] it was 0.76 nM. Besides, the EC50 in experiment [3] is 0.88 nM; on Mu-type opioid receptor [7], 2.65 nM. The Emax at Mu-type opioid receptor [4] turned out to be 70%; in experiment [6] it was 128%.
As for `N[C@@H](Cc1ccc(O)cc1)C(=O)N[C@@H]1CCCC[C@H](C(=O)O)NC(=O)[C@H](Cc2ccccc2)NC(=O)CNC1=O`, in experiment [1], the affinity, expressed as Ki, was 3960 nM. In addition, the half-maximal inhibitory concentration (IC50) worked out at 59 nM on Mu-type opioid receptor [2] and 3.4 nM in experiment [5].
In experiment [1], `N[C@@H](Cc1ccc(O)cc1)C(=O)N[C@@H]1C/C=C\C[C@H](C(=O)O)NC(=O)[C@H](Cc2ccccc2)NC(=O)CNC1=O` registered a Ki of 576 nM. Besides, the concentration for half-maximal inhibition (IC50) at Mu-type opioid receptor [2] was found to be 5.3 nM; in experiment [5] it was 0.59 nM. Also, the values for the EC50 (in experiment [3]; at Mu-type opioid receptor [7]) were 0.83 nM and 2.35 nM, respectively. Also, the Emax came out at 65% at Mu-type opioid receptor [4] and 121% in experiment [6].
`C=CC[C@@H](NC(=O)[C@H](Cc1ccccc1)NC(=O)CNC(=O)[C@@H](CC=C)NC(=O)[C@@H](N)Cc1ccc(O)cc1)C(=O)O`: in experiment [1], the affinity corresponds to a Ki of 3870 nM. Moreover, the concentration for half-maximal inhibition (IC50) at Mu-type opioid receptor [2] turned out to be 34 nM; in experiment [5], 5.7 nM.
